# Measurements from different studies.
# SPHK2: Sphingosine kinase 2 (SPHK2, Homo sapiens, UniProt Q9NRA0)
# SIRT1: NAD-dependent protein deacetylase sirtuin-1 (SIRT1, Homo sapiens, UniProt Q96EB6)
# XDH: Xanthine dehydrogenase/oxidase (XDH, Bos taurus, UniProt P80457)
SMILES,target,assay,setting,endpoint,result
CCCCc1ccc(CCc2ccc(-c3noc([C@@H]4CCCN4C(=N)N)n3)cc2C(F)(F)F)cc1,SPHK2,"enzyme activity, inhibitor, radiometric",0.3 µM,inhibition,59%
Cn1c(=O)[nH]c(=O)c2c1nc(S)n2CC(O)COc1ccc(Cl)cc1 (centres unmarked),"Legumain (Homo sapiens, UniProt Q99538)","enzyme activity, inhibitor, fluorescence",,kinact/KI,14800 M⁻¹ s⁻¹
FC(F)(F)Oc1cccc(-c2cnc3ccc(-c4ccncc4)nn23)c1,"Tau-tubulin kinase 2 (TTBK2, Homo sapiens, UniProt Q6IQ55)","enzyme activity, inhibitor, radiometric",5 µM,activity vs control,105%
C[C@]12CC[C@@H]3c4ccc(O)cc4CC[C@H]3[C@@H]1CC[C@@H]2O,"Protein disulfide-isomerase (P4HB, Homo sapiens, UniProt P07237)","thermal stability, DSF",100 µM,ΔTm,1.38 °C
CC(C)(O)[C@H]1CC[C@H](Nc2ccc3ncc(-c4cccc(C(F)(F)F)c4)n3n2)CC1,"Testis-specific serine/threonine-protein kinase 6 (TSSK6, Homo sapiens, UniProt Q9BXA6)","enzyme activity, inhibitor",1 µM,remaining activity,97.7%
CCCCCc1cc(=O)c2cc(Cl)cc(Br)c2o1,SIRT1,"enzyme activity, inhibitor, fluorescence",200 µM,inhibition,9.8%
N[C@@H]1CON=C1O,"Alanine racemase, biosynthetic (alr, Escherichia coli K-12, UniProt P0A6B4)","enzyme activity, inhibitor",,kinact/KI,8.6 M⁻¹ s⁻¹
O=Cc1ccc(O)cc1,XDH,"enzyme activity, inhibitor, absorbance",100 µg/mL,inhibition,3.2%
[H]/N=C(\N)N1CCC[C@H]1c1nc(-c2ccc(OCC=Cc3cccc(C(F)(F)F)c3)c(C(F)(F)F)c2)no1,SPHK2,"enzyme activity, inhibitor, radiometric",0.3 µM,inhibition,56%
Oc1ncnc2[nH]ncc12,XDH,"enzyme activity, inhibitor, absorbance",50 µg/mL,inhibition,98.7%
O=C1CC(CCc2c[nH]c3ccccc23)Oc2c(Br)cc(Cl)cc21 (centres unmarked),SIRT1,"enzyme activity, inhibitor, fluorescence",200 µM,inhibition,19%
CC(=S)NCCCC[C@H](NC(=O)OCc1ccccc1)C(=O)N[C@@H](Cc1c[nH]c2ccccc12)C(=O)N[C@@H](CCCNC(=N)N)C(N)=O,SIRT1,"enzyme activity, inhibitor",1 µM,inhibition,64%
CCOC(=O)[C@](CC)(CCCS(=O)(=O)CCOCCOCCNC(=O)OC(C)(C)C)NC(=O)c1ccc(C2CC2)c(Cc2ccc(F)cc2)n1,"Cannabinoid receptor 2 (Cnr2, Mus musculus, UniProt P47936)","cAMP, agonist",,Emax,80%
O=C(Nc1ccc(CN2CCOCC2)c(C(F)(F)F)c1)c1ccc(C#Cc2cccc3cnccc23)cn1,"Oxidized purine nucleoside triphosphate hydrolase (NUDT1, Homo sapiens, UniProt P36639)","enzyme activity, activator",3 µM,activity vs control,140%
